In ChEMBL document CHEMBL1154383, “Novel biphenylcarboxylic acid peroxisome proliferator-activated receptor (PPAR) delta selective antagonists” (Bioorg Med Chem Lett, 2009):
Calls of active or inactive are those of the source. The calls are words filed in the database; no cut-off is given here.

Key:
[1] = biological target: T1, Peroxisome proliferator-activated receptor alpha (Homo sapiens, UniProt Q07869); experiment: Agonist activity at PPARalpha receptor expressed in HEK293 cells co-transfected with GAL4 by transactivation assay; assay type: functional, cell-based
T1 sequence (Q07869 whole entry): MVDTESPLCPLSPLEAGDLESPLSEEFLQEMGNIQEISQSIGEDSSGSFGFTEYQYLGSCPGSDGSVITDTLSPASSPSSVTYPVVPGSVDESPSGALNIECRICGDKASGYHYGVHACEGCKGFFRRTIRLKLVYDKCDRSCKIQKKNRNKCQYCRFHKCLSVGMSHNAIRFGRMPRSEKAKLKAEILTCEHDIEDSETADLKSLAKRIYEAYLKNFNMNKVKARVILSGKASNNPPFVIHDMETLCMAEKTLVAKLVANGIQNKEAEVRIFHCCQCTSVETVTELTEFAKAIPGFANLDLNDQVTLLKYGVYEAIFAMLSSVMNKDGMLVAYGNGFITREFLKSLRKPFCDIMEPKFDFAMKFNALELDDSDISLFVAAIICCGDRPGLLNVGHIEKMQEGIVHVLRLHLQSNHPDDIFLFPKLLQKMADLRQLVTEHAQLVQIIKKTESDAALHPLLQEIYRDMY
How it was run: (§1)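 GAL4-PPARα chimeric receptor transfected into HEK293 cells; cell-based transactivation (agonist mode). Output is EC50, plus % efficacy relative to the positive control fenofibric acid for PPARα.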

[2] = biological target: T2, Peroxisome proliferator-activated receptor alpha (Homo sapiens) (UniProt Q07869); experiment: Agonist activity at PPARalpha receptor expressed in HEK293 cells co-transfected with GAL4 by transactivation assay relative to […]; assay type: functional, cell-based; how it was run: as §1
T2 sequence (whole entry): T1 sequence (Q07869 whole entry)

[3] = biological target: T3, Peroxisome proliferator-activated receptor delta (Homo sapiens, UniProt Q03181); experiment: Agonist activity at PPARdelta receptor expressed in HEK293 cells co-transfected with GAL4 by transactivation assay; assay type: functional, cell-based
T3 sequence (Q03181 whole entry): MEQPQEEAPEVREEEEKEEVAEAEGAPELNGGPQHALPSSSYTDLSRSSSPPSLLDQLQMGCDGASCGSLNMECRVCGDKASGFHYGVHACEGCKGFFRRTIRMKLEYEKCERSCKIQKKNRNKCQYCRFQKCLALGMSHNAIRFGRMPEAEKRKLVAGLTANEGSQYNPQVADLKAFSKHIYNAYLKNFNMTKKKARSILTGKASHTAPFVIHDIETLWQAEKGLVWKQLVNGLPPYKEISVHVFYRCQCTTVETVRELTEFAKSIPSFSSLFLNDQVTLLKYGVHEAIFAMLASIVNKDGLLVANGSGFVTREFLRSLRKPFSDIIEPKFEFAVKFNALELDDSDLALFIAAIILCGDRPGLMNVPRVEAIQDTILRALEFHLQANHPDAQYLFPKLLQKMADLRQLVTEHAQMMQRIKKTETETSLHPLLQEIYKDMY

[4] = biological target: T2, Peroxisome proliferator-activated receptor alpha (Homo sapiens); experiment: (§2) Agonist activity at PPARalpha receptor expressed in HEK293 cells co-transfected with GAL4 at 1 uM by transactivation assay; assay type: functional, cell-based
[5] = biological target: T4, Peroxisome proliferator-activated receptor delta (Homo sapiens) (UniProt Q03181); experiment: Agonist activity at PPARdelta receptor expressed in HEK293 cells co-transfected with GAL4 at 1 uM by transactivation assay; assay type: functional, cell-based
T4 sequence (whole entry): T3 sequence (Q03181 whole entry)

[6] = biological target: T5, Peroxisome proliferator-activated receptor gamma (Homo sapiens) (UniProt P37231); experiment: Agonist activity at PPARgamma receptor expressed in HEK293 cells co-transfected with GAL4 at 10 uM by transactivation assay; assay type: functional, cell-based
T5 sequence (whole entry): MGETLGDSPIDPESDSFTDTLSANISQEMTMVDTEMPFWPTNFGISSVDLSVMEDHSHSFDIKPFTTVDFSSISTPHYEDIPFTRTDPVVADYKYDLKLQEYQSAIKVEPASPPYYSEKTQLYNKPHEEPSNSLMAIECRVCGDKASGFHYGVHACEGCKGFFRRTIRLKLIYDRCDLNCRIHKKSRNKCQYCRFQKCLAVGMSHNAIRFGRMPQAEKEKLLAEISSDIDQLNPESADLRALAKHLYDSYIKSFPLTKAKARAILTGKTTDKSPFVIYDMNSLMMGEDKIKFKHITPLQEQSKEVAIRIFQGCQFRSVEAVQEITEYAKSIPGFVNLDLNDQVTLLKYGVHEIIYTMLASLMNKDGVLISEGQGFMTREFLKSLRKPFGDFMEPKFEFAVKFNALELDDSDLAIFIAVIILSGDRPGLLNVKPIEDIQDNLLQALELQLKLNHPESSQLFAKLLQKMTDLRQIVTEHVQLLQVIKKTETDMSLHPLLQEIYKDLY

[7] = biological target: T2, Peroxisome proliferator-activated receptor alpha (Homo sapiens); experiment: Agonist activity at PPARalpha receptor expressed in HEK293 cells co-transfected with GAL4 up to 10 uM by transactivation assay; assay type: functional, cell-based
How it was run: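 HEK293 cells transfected with GAL4-PPAR chimeric receptors (PPARα, δ or γ) in a cell-based transactivation assay. Results given as EC50 and % efficacy relative to a subtype positive control: fenofibric acid for PPARα, GW501516 for PPARδ, ciglitazone for PPARγ.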

[8] = biological target: T4, Peroxisome proliferator-activated receptor delta (Homo sapiens); experiment: Agonist activity at PPARdelta receptor expressed in HEK293 cells co-transfected with GAL4 at 10 uM by transactivation assay; assay type: functional, cell-based
[9] = biological target: Peroxisome proliferator-activated receptor delta (Homo sapiens) (UniProt Q03181); experiment: Antagonist activity at PPARdelta co-transfected with GAL4-PPAR fusion protein assessed as inhibition of GW501516-induced response by luciferase reporter gene assay
[10] = biological target: T1, Peroxisome proliferator-activated receptor alpha; experiment: as §2; assay type: functional, cell-based
[11] = biological target: T3, Peroxisome proliferator-activated receptor delta; experiment: Antagonist activity at PPARdelta co-transfected with GAL4-PPAR fusion protein assessed as inhibition of GW-501516-induced response by luciferase reporter gene assay; assay type: functional
[12] = biological target: T2, Peroxisome proliferator-activated receptor alpha (Homo sapiens); experiment: Antagonist activity at PPARalpha co-transfected with GAL4-PPAR fusion protein assessed as inhibition of TIPP703-induced response up to 10 uM by luciferase reporter gene assay; assay type: functional
How it was run: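 Antagonist mode in the GAL4-PPAR chimera system. Cells were stimulated with the agonist TIPP-703, with or without three added test concentrations. Inhibition of the agonist-elicited reporter signal was assessed for dose dependence.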

[13] = biological target: T5, Peroxisome proliferator-activated receptor gamma (Homo sapiens); experiment: Antagonist activity at PPARgamma co-transfected with GAL4-PPAR fusion protein assessed as inhibition of TIPP703-induced response up to 10 uM by luciferase reporter gene assay; assay type: functional
How it was run: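 Cells expressing GAL4-PPARα or GAL4-PPARγ chimeras were stimulated with the agonist TIPP-703, with or without co-treatment at 0.1, 1 or 10 µM. Antagonism was read as dose-dependent reduction of the induced transactivation signal.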

[14] = biological target: T6, Peroxisome proliferator-activated receptor gamma (Homo sapiens, UniProt P37231)
T6 sequence (P37231 whole entry): T5 sequence (whole entry)

[15] = biological target: T6, Peroxisome proliferator-activated receptor gamma; experiment: Agonist activity at PPARgamma receptor expressed in HEK293 cells co-transfected with GAL4 by transactivation assay

| SMILES | EC50 [1] [nM] | Efficacy [2] [%] | EC50 [3] [nM] | Activity [4] | Activity [6] | Activity [7] | also measured |
| --- | --- | --- | --- | --- | --- | --- | --- |
| CCCCOc1ccc(-c2cc(C(=O)O)ccc2C)cc1CNC(=O)c1ccc(C(F)(F)F)cc1F | 570 | 100 | 4.9 |  |  |  |  |
| CCCCOc1ccc(-c2ccc(C(=O)O)c(C)c2)cc1CNC(=O)c1ccc(C(F)(F)F)cc1F | 3000 | 100 | 45 |  |  |  |  |
| CCCCOc1ccc(-c2ccc(C(=O)O)cn2)cc1CNC(=O)c1ccc(C(F)(F)F)cc1F |  |  |  | inactive | inactive | inactive | Activity [5]: inactive; Activity [8]: inactive; Activity [9]: inactive |
| CCCCOc1ccc(-c2ccccc2C(=O)O)cc1CNC(=O)c1ccc(C(F)(F)F)cc1F |  |  |  | inactive | inactive | inactive | Activity [5]: inactive; Activity [9]: inactive |
| CCCCOc1ccc(-c2ccc(C)c(C(=O)O)c2)cc1CNC(=O)c1ccc(C(F)(F)F)cc1F | 120 | 100 | 14 |  |  |  |  |
| CCCCOc1ccc(-c2ccc(C(=O)O)cc2)cc1CNC(=O)c1ccc(C(F)(F)F)cc1F |  |  | 170 |  | inactive | inactive | EC50 [10]: Not Active; IC50 [11]: 68 nM; Activity [12]: inactive; Activity [13]: inactive |
| CCCCOc1ccc(-c2ccc(C(=O)O)o2)cc1CNC(=O)c1ccc(C(F)(F)F)cc1F |  |  |  | inactive | inactive | inactive | Activity [5]: inactive; Activity [8]: inactive; Activity [9]: inactive |
| CCCCOc1ccc(-c2ccc(C(=O)O)cc2C)cc1CNC(=O)c1ccc(C(F)(F)F)cc1F |  |  |  | inactive |  |  | IC50 [14]: 10 nM |
| CCCCOc1ccc(-c2ccc(C(=O)O)nc2)cc1CNC(=O)c1ccc(C(F)(F)F)cc1F |  |  | 400 | inactive |  |  |  |
| CCCCOc1ccc(-c2ccc(C(=O)O)cc2F)cc1CNC(=O)c1ccc(C(F)(F)F)cc1F |  |  | 53 | inactive |  |  |  |
| CCCCOc1ccc(-c2cccc(C(=O)O)c2C)cc1CNC(=O)c1ccc(C(F)(F)F)cc1F | 130 | 100 | 1.6 |  |  |  |  |
| CCCCOc1ccc(C[C@H](CC)C(=O)O)cc1CNC(=O)c1ccc(C(F)(F)F)cc1F | 240 |  | 0.72 |  |  |  | EC50 [15]: 1400 nM |
| CCCCOc1ccc(-c2cccc(C(=O)O)c2)cc1CNC(=O)c1ccc(C(F)(F)F)cc1F | 790 | 100 | 29 |  |  |  |  |
